Measured values from PMC548356 (Nucleic Acids Research, 2005).
Where two headings read alike, the source gives them in different places.

Tests used:
Poa1p [1] = molecular target: T1, Poa1p (Saccharomyces cerevisiae, UniProt P38218); assay: Inhibition of Appr1p phosphatase activity of Poa1p; assay type: biochemical
T1 sequence (P38218 1-177): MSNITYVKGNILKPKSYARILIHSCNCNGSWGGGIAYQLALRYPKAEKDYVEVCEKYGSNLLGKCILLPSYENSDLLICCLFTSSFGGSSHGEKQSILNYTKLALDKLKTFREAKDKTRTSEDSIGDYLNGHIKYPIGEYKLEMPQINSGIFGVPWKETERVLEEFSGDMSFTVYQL
Outline: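 Candidate inhibitors were first surveyed at 10 mM under two conditions: 8 nM Poa1p with 26 nM Appr1p for 1 h, and 35 nM Poa1p with 5 μM Appr1p for 2 h. IC50 was then obtained by titrating inhibitor concentration with 35 nM Poa1p and 5 μM Appr1p for 2 h. Readout was radiolabeled Appr1p conversion, separated by TLC.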

Hal2p [2] = assay: Inhibition of Appr1p phosphatase activity of Hal2p; assay type: biochemical, Saccharomyces cerevisiae; conditions: Appr1p well below KM; data not shown
Outline: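 Purified His6-Hal2p at 104 nM was mixed with 5 nM Appr1p and each potential inhibitor at 10 mM. Incubation lasted long enough to convert ~50% of substrate without inhibitor. Labeled product was resolved by PEI-cellulose TLC and quantified by phosphorimaging.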

yeast crude extracts = assay: Appr1p processing activity of yeast crude extracts; assay type: biochemical, Saccharomyces cerevisiae; conditions: for extract amount by which Appr1p is 50% processed: 17 nM Ap*pr1p, 1 h, 30°C
Outline: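 Yeast strains (BY4741 background: wild type, poa1, hal2, and the double deletion) were grown to A600 1.0, washed in cold water, stored at −70°C and lysed with glass beads. Extracts were assayed in 5-fold serial dilutions (starting 16, 29, 23 and 21 μg respectively) with 17 nM Ap*pr1p for 1 h at 30°C. Reactions were phenol:chloroform-treated and resolved on PEI-cellulose TLC.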

Poa1p [3] = molecular target: T1, Poa1p; assay: KI for ADP-ribose by the method of Dixon; assay type: biochemical
Outline: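 Ap*pr1p hydrolysis by 43 nM Poa1p at four fixed Appr1p concentrations (1–25 μM) with ADP-ribose 0–300 μM. Initial-rate inverses plotted against [ADP-ribose]; resulting slopes replotted against 1/[Appr1p]. KI derived from the secondary slope (KM/(Vmax·KI)) using known KM and Vmax for Appr1p. All fits by linear regression.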

Poa1p [4] = molecular target: T1, Poa1p; assay: Appr1p phosphatase assay, steady-state kinetics of Poa1p; assay type: biochemical
Hal2p [5] = assay: Appr1p phosphatase and pAp phosphatase assay, steady-state kinetics of Hal2p; assay type: biochemical, Saccharomyces cerevisiae; conditions: for Km / kcat: substrate of Hal2p, 30°C, pH 7.5
[6] = read-out: Inhibition in survey at 10 mM competitor (IC50), 10 mM competitor, 8 nM Poa1p, 26 nM Appr1p, 1 h, and 35 nM Poa1p, 5 μM Appr1p, 2 h
[7] = substrate of Poa1p, 30°C, pH 7.5, 21 nM Poa1p

SMILES | IC50 (Poa1p [1]; [6]) [mM] | IC50 (Poa1p [1]; 35 nM Poa1p, 5 μM Appr1p, 2 h) [mM] | Inhibition of Appr1p phosphatase activity of Hal2p (in words) (Hal2p [2]) | other results
Nc1ncnc2c1ncn2[C@@H]1O[C@H](CO)[C@@H](O)[C@H]1OP(=O)(O)O [2′pA] | > 10 |  |  | 
Nc1nc2c(ncn2[C@@H]2O[C@H](CO)[C@@H](O)[C@H]2OP(=O)(O)O)c(=O)[nH]1 [2′pG] | > 10 |  | inhibited | 
Nc1ncnc2c1ncn2[C@@H]1O[C@H](CO)[C@@H](OP(=O)(O)O)[C@H]1O [3′pA] |  | > 10 | inhibited | 
Nc1ccn([C@@H]2O[C@H](CO)[C@@H](OP(=O)(O)O)[C@H]2O)c(=O)n1 [3′pC] | > 10 |  |  | 
Nc1ncnc2c1ncn2[C@@H]1O[C@H](COP(=O)(O)O)[C@@H](O)[C@H]1O [5′pA, AMP] | > 10 |  |  | 
Nc1ncnc2c1ncn2[C@@H]1O[C@H](COP(=O)(O)OP(=O)(O)OC[C@H]2OC(O)[C@H](O)[C@@H]2O)[C@@H](O)[C@H]1O (stereo partly drawn) [ADPR, ADP-ribose] |  | 0.03 | inhibited | Ki (Poa1p [3]; 43 nM Poa1p, varied Appr1p and ADP-ribose (0–300 μM), Dixon plot): 0.017 mM; mode of inhibition (Poa1p [3]; plots of inverse initial rates versus inhibitor concentration): classical competitive inhibition
Nc1ncnc2c1ncn2[C@@H]1O[C@H](COP(=O)(O)OP(=O)(O)OC[C@H]2O[C@H](OP(=O)(O)O)[C@H](O)[C@@H]2O)[C@@H](O)[C@H]1O [Appr1p, ADP-ribose-1″-phosphate] |  |  |  | preference of Poa1p for Appr1p relative to pAp (Poa1p [4]; as measured by observed rates): at least 340 fold; kcat/KM difference in favor of Poa1p over Hal2p (Poa1p [4]; substrate Appr1p): 14 fold; lower KM of Poa1p relative to Hal2p (Poa1p [4]; substrate Appr1p): ~25 fold; Km (Poa1p [4]; [7]): 2.8 µM; kcat (Poa1p [4]; [7]): 0.0283 s⁻¹; Km (Hal2p [5]): 74 µM; kcat (Hal2p [5]): 0.0533 s⁻¹; extract amount by which Appr1p is 50% processed (yeast crude extracts; hal2-Δ extract): 1.2 µg; extract amount by which Appr1p is 50% processed (yeast crude extracts; poa1-Δ extract): 33 µg; extract amount by which Appr1p is 50% processed (yeast crude extracts; poa1-Δ, hal2-Δ double mutant extract): 20 µg; extract amount by which Appr1p is 50% processed (yeast crude extracts; wild-type extract): 1.8 µg
NC(=O)c1ccc[n+]([C@@H]2O[C@H](COP(=O)([O-])OP(=O)(O)OC[C@H]3O[C@@H](n4cnc5c(N)ncnc54)[C@H](O)[C@@H]3O)[C@@H](O)[C@H]2O)c1 [NAD] |  | 1.5 |  | 
O=P(O)(O)O[C@H]1O[C@H](CO)[C@@H](O)[C@H](O)[C@H]1O [glucose-1p] | > 10 |  |  | 
O=C[C@H](O)[C@H](O)[C@H](O)COP(=O)(O)O [ribose-5p, ribose 5-phosphate] |  |  | inhibited | IC50 (Poa1p [1]): > 10 mM

The next lines start with results.

IC50 (Poa1p [1]; [6]) [mM] | IC50 (Poa1p [1]; 35 nM Poa1p, 5 μM Appr1p, 2 h) [mM] | Inhibition of Appr1p phosphatase activity of Hal2p (in words) (Hal2p [2]) | SMILES | other results
 | > 10 |  | Nc1ccn([C@@H]2O[C@H](CO)[C@@H](O)[C@H]2OP(=O)(O)O)c(=O)n1 [2′pC] | 
> 10 |  |  | Nc1nc2c(ncn2[C@@H]2O[C@H](CO)[C@@H](OP(=O)(O)O)[C@H]2O)c(=O)[nH]1 [3′pG] | Inhibition of phosphatase activity remaining in poa1-Δ extract (in words) (yeast crude extracts; poa1-Δ extract, data not shown): inhibited
 | > 10 |  | Nc1ncnc2c1ncn2[C@@H]1O[C@H](COP(=O)(O)OP(=O)(O)O)[C@@H](O)[C@H]1O [ADP] | 
 | 1 |  | Nc1ncnc2c1ncn2[C@@H]1O[C@H](COP(=O)(O)OP(=O)(O)OC[C@H]2O[C@@H](n3cnc4c(N)ncnc43)[C@H](O)[C@@H]2O)[C@@H](O)[C@H]1O [AppA] | 
 | 2 | inhibited | NC(=O)c1ccc[n+]([C@H]2O[C@@H](COP(=O)([O-])OP(=O)(O)OC[C@H]3O[C@@H](n4cnc5c(N)ncnc54)[C@H](OP(=O)(O)O)[C@@H]3O)[C@H](O)[C@@H]2O)c1 [NADP] | 
> 10 |  |  | O=P(O)(O)OC[C@H]1OC(O)(CO)[C@@H](O)[C@@H]1O (stereo partly drawn) [fructose-6p] | 
> 10 |  |  | O=C[C@H](O)COP(=O)(O)O [glyceraldehyde-3p] | 
> 10 |  | inhibited | Nc1ncnc2c1ncn2[C@@H]1O[C@H](COP(=O)(O)O)[C@@H](OP(=O)(O)O)[C@H]1O [pAp] | Poa1p phosphatase activity on substrate (in words) (Poa1p [4]; conditions where a turnover of 0.005 min^−1 (0.3% of the activity with Appr1p) should be easily observed): no detectable activity; preference of Hal2p for pAp relative to Appr1p (Hal2p [5]; as measured by kcat/KM values): 10^4 fold; Km (Hal2p [5]): 0.1 µM; kcat (Hal2p [5]): 0.9 s⁻¹
> 10 |  |  | O=P(O)(O)O[C@H]1O[C@H](CO)[C@@H](O)[C@H]1O [ribose-1p] | 
